Laboratory results from ChEMBL document CHEMBL4325889, “Natural products hybrids: 3,5,4'-Trimethoxystilbene-5,6,7-trimethoxyflavone chimeric analogs as potential cytotoxic agents against diverse human cancer cells” (Eur J Med Chem, 2019).

Experiments:
[1] = Cytotoxicity against human IOSE-80PC cells after 48 hrs by MTT assay; format: cell-based
Method in brief: (§1)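 Normal human lung epithelial L132 and ovarian epithelial IOSE-80PC cells were tested by MTT viability assay, and IC50 was determined.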

HCC 2998 = assay: Growth inhibition of human HCC2998 cells at 10 uM after 48 hrs by SRB assay relative to control; format: functional; conditions: HCC 2998, 48 h, read-out: GI
Method in brief: (§2)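 Screened at the National Cancer Institute by the standard NCI protocol using the sulforhodamine B assay, which measures cellular protein. Single dose of 10 µM. Result is percent growth inhibition; values above 100% mean cell number fell below the initial population. Values are the average of duplicates.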

HCT-116 = assay: Growth inhibition of human HCT116 cells at 10 uM after 48 hrs by SRB assay relative to control; format: functional; conditions: HCT-116, 48 h, read-out: GI; method in brief: as §2
LOX IMVI = assay: Growth inhibition of human LOXIMVI cells at 10 uM after 48 hrs by SRB assay relative to control; format: functional; conditions: read-out: GI; method in brief: as §2
HOP-92 = assay: Growth inhibition of human HOP92 cells at 10 uM after 48 hrs by SRB assay relative to control; format: functional; conditions: HOP-92, 48 h, read-out: GI; method in brief: as §2
L132 = assay: Cytotoxicity against human L-132 cells after 48 hrs by MTT assay; format: cell-based; conditions: L132, 48 h; method in brief: as §1
OVCAR-3 = assay: Growth inhibition of human OVCAR3 cells at 10 uM after 48 hrs by SRB assay relative to control; format: functional; conditions: OVCAR-3, 48 h, read-out: GI; method in brief: as §2
MCF7 = assay: Growth inhibition of human MCF7 cells at 10 uM after 48 hrs by SRB assay relative to control; format: functional; conditions: MCF7, 48 h, read-out: GI; method in brief: as §2
U-251 = assay: Growth inhibition of human U251 cells at 10 uM after 48 hrs by SRB assay relative to control; format: functional; conditions: U-251, 48 h, read-out: GI
Method in brief: (§3)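 NCI screen against its human cancer cell line panel by the standard NCI protocol, SRB protein stain. Single dose of 10 μM. Percent growth inhibition versus control; values above 100% mean the cell population fell below the starting number. Each value is the mean of duplicates.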

SK-MEL-2 = assay: Growth inhibition of human SK-MEL-2 cells at 10 uM after 48 hrs by SRB assay relative to control; format: functional; conditions: SK-MEL-2, 48 h, read-out: GI; method in brief: as §2
OVCAR-4 = assay: Growth inhibition of human OVCAR4 cells at 10 uM after 48 hrs by SRB assay relative to control; format: functional; conditions: OVCAR-4, 48 h, read-out: GI; method in brief: as §2
CAKI-1 = assay: Growth inhibition of human Caki1 cells at 10 uM after 48 hrs by SRB assay relative to control; format: functional; conditions: CAKI-1, 48 h, read-out: GI; method in brief: as §2
NCI-H322M = assay: Growth inhibition of human NCI-H322M cells at 10 uM after 48 hrs by SRB assay relative to control; format: functional; conditions: read-out: GI; method in brief: as §2
UO-31 = assay: Growth inhibition of human UO31 cells at 10 uM after 48 hrs by SRB assay relative to control; format: functional; conditions: UO-31, 48 h, read-out: GI; method in brief: as §3
KM12 = assay: Growth inhibition of human KM12 cells at 10 uM after 48 hrs by SRB assay relative to control; format: functional; conditions: KM12, 48 h, read-out: GI; method in brief: as §2
SF-268 = assay: Growth inhibition of human SF268 cells at 10 uM after 48 hrs by SRB assay relative to control; format: functional; conditions: SF-268, 48 h, read-out: GI; method in brief: as §2
UACC-62 = assay: Growth inhibition of human UACC62 cells at 10 uM after 48 hrs by SRB assay relative to control; format: functional; conditions: UACC-62, 48 h, read-out: GI; method in brief: as §3
NCI/ADR-RES = assay: Growth inhibition of human NCI/ADR-RES cells at 10 uM after 48 hrs by SRB assay relative to control; format: functional; conditions: read-out: GI; method in brief: as §2
UACC-257 = assay: Growth inhibition of human UACC257 cells at 10 uM after 48 hrs by SRB assay relative to control; format: functional; conditions: UACC-257, 48 h, read-out: GI; method in brief: as §3
A549 = assay: Growth inhibition of human A549 cells at 10 uM after 48 hrs by SRB assay relative to control; format: functional; conditions: A549, 48 h, read-out: GI; method in brief: as §2
Hs-578T = assay: Growth inhibition of human Hs 578T cells at 10 uM after 48 hrs by SRB assay relative to control; format: functional; conditions: read-out: GI; method in brief: as §2
COLO 205 = assay: Growth inhibition of human COLO205 cells at 10 uM after 48 hrs by SRB assay relative to control; format: functional; conditions: COLO 205, 48 h, read-out: GI; method in brief: as §2
SR = assay: Growth inhibition of human SR cells at 10 uM after 48 hrs by SRB assay relative to control; format: functional; conditions: read-out: GI; method in brief: as §3

Structure (SMILES) | IC50 [1] | inhibition of growth at 10 µM (HCC 2998) | inhibition of growth at 10 µM (HCT-116) | inhibition of growth at 10 µM (LOX IMVI) | inhibition of growth at 10 µM (HOP-92) | IC50 (L132) | inhibition of growth at 10 µM (OVCAR-3) | inhibition of growth at 10 µM (MCF7) | inhibition of growth at 10 µM (U-251) | inhibition of growth at 10 µM (SK-MEL-2) | inhibition of growth at 10 µM (OVCAR-4) | inhibition of growth at 10 µM (CAKI-1) | inhibition of growth at 10 µM (NCI-H322M) | inhibition of growth at 10 µM (UO-31) | inhibition of growth at 10 µM (KM12) | inhibition of growth at 10 µM (SF-268) | inhibition of growth at 10 µM (UACC-62) | inhibition of growth at 10 µM (NCI/ADR-RES) | inhibition of growth at 10 µM (UACC-257) | inhibition of growth at 10 µM (A549) | also measured
COc1ccccc1C(=O)Nc1cccc(-c2cc(=O)c3c(OC)c(OC)c(OC)cc3o2)c1 | > 100 µM | 32.2% | 63.3% | 64.6% | 100% | > 100 µM | 48.6% | 46.6% | 61% | 68.8% | 41% | 34.9% | 56.4% | 84.8% | 61.6% | 45.5% | 56.9% | 41.8% | 38.5% | 51.8% | inhibition of growth at 10 µM (Hs-578T): 76.4%
COc1cc(NC(=O)c2cccc(-c3cc(=O)c4c(O)c(OC)c(OC)cc4o3)c2)cc(OC)c1OC | > 100 µM | 34% | 55.2% | 67% | 43.9% | > 100 µM | 76.2% | 50.6% | 55.2% | 30.4% | 41.4% | 37.5% | 25.6% | 65.7% | 46.1% | 38.1% | 50.6% | 50.6% | 33.9% | 59.5% | inhibition of growth at 10 µM (COLO 205): 32.3%; inhibition of growth at 10 µM (SR): 45.6%; inhibition of growth at 10 µM (Hs-578T): 104%
COc1cc2oc(-c3cccc(NC(=O)c4ccc5c(c4)OCO5)c3)cc(=O)c2c(OC)c1OC | > 100 µM | 46.9% | 64.5% | 60.5% | 106% | 55 µM | 47% | 56.4% | 67.5% | 37.6% | 41.9% | 22.9% | 56.5% | 75.8% | 48.7% | 51.9% | 50% | 42.4% | 22.7% | 48.7% | inhibition of growth at 10 µM (COLO 205): 31.9%; inhibition of growth at 10 µM (SR): 88.5%; inhibition of growth at 10 µM (Hs-578T): 54.8%
